Measurements: PMC3319149 (European Journal of Pharmaceutical Sciences, 2012)
Several values for one entry are separate records, joined by “and”; a condition that tells them apart may be missing. Equal entries are not always repeated. Entries after “also recorded” stand apart in the source; their conditions may differ. Where two headings read alike, the source gives them in different places. Marks after values point to notes of the source that are not given here.

How the values were obtained:
NTCP [1] = biological target: T1, NTCP (Homo sapiens, UniProt Q14973); test: Taurocholate uptake inhibition study in NTCP-HEK monolayers; type: cell-based
T1 sequence (Q14973 1-349): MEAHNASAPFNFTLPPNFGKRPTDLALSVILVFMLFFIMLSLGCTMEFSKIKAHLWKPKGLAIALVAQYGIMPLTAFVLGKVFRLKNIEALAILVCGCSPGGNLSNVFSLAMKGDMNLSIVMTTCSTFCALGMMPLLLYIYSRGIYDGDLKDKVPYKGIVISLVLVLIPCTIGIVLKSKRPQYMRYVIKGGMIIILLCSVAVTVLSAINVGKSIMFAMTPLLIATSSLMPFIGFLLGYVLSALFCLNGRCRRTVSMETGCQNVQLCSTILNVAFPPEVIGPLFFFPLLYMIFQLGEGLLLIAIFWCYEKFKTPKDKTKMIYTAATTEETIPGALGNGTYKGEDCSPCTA

ASBT [2] = biological target: T2, ASBT (Homo sapiens, UniProt Q12908); conditions: read-out: Ki (μM) ASBT; ASBT-MDCK; ref Balakrishnan et al., 2006b; cited from earlier work
T2 sequence (Q12908 1-348): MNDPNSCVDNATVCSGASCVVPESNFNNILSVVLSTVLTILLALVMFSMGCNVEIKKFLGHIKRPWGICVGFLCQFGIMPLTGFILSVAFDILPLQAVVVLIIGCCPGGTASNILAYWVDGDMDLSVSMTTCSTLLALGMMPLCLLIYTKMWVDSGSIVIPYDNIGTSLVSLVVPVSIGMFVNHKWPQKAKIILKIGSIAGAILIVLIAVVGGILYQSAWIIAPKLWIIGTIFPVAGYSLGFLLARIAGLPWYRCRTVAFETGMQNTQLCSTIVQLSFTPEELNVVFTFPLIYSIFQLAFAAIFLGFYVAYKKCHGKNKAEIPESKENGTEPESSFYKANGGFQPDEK

ASBT-MDCK monolayers [3] = conditions: passive permeability, ref Balakrishnan et al., 2006b; cited from earlier work
NTCP-HEK monolayers = test: Passive permeability from uptake in sodium-free buffer, NTCP-HEK monolayers; type: in vitro ADME
ASBT [4] = biological target: T2, ASBT; test: Taurocholate uptake inhibition study in ASBT-MDCK monolayers; type: cell-based; conditions: for Ki: read-out: Ki (μM) ASBT, inhibition of [3H]-taurocholate uptake (2.5 μM cold TCA), 10 min, 37 °C
ASBT [5] = biological target: T2, ASBT; test: Assessment of inhibition type; type: cell-based; conditions: inhibitor 152 μM (I/Ki = 10), taurocholate 1–200 μM
ASBT-MDCK monolayers [6] = test: Passive permeability from uptake in sodium-free buffer, ASBT-MDCK monolayers; type: in vitro ADME
NTCP [7] = biological target: T1, NTCP; test: Assessment of inhibition type; type: cell-based; conditions: inhibitor 118 μM (I/Ki = 10), taurocholate 1–200 μM
ASBT [8] = biological target: T2, ASBT; test: Uptake study in ASBT-MDCK monolayers; type: cell-based
NTCP [9] = biological target: T1, NTCP; test: Uptake study in NTCP-HEK monolayers; type: cell-based
Method in brief: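 Stably transfected NTCP-HEK cells (hygromycin selection) were seeded at 2.5 × 10⁵/well on poly-D-lysine plates, cultured two days and washed with HBSS. Analogue was given at 1 to 250 μM in HBSS or sodium-free buffer (NaCl replaced by tetraethylammonium chloride). Read-out was acetonitrile lysis then LC/MS. Kinetics were fitted by nonlinear regression (eqns 2, 3). Jmax was normalized to same-occasion taurocholate Jmax. Highest distinguishable Kt = (Jmax/2)/Pp.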

[10] = Ki (μM) NTCP, inhibition of [3H]-taurocholate uptake (2.5 μM cold taurocholate), NTCP-HEK monolayers, 5 min, 37 °C
[11] = passive permeability, sodium-free buffer, NTCP-HEK
[12] = read-out: Ki (μM) NTCP, inhibition of [3H]-taurocholate uptake (2.5 μM cold taurocholate), NTCP-HEK monolayers, 5 min, 37 °C
[13] = read-out: NTCP inhibitor class (strong / moderate / weak), class by Ki, NTCP-HEK

SMILES: C[C@H](CCC(=O)O)[C@H]1CC[C@H]2[C@@H]3[C@H](O)C[C@@H]4C[C@H](O)CC[C@]4(C)[C@H]3CC[C@]12C [CDCA, chenodeoxycholic acid, reference compound]
- Ki (NTCP [1]; [10]): 0.939 ± 0.057 µM
- Ki (ASBT [2]): 1.94 ± 0.17 µM
- ASBT Pp*10^6 (cm/s) (ASBT-MDCK monolayers [3]): 20.7±0.7 ^a ×10^−6 cm/s
- NTCP Pp*10^6 (cm/s) (NTCP-HEK monolayers; [11]): 60.7±0.5 ×10^−6 cm/s

SMILES: C[C@H](CCC(=O)O)[C@H]1CC[C@H]2[C@@H]3[C@@H](OC(=O)c4ccc(F)cc4)C[C@@H]4C[C@H](O)CC[C@]4(C)[C@H]3CC[C@]12C [Compound 3, 7-(4-fluorobenzoyloxy) ursodeoxycholate]
- Ki (NTCP [1]; [12]): 183 ± 32 µM
- Ki (NTCP [1]; [13]): > 100 µM
- Ki (ASBT [4]): 10.3 ± 1.1 µM

SMILES: C[C@H](CCC(=O)NCC(=O)O)[C@H]1CC[C@H]2[C@@H]3[C@@H](OC(=O)c4cccnc4)C[C@@H]4C[C@H](O)CC[C@]4(C)[C@H]3CC[C@]12C [Compound 8, 7-nicotinoyl glycoursodeoxycholate]
- Ki (NTCP [1]; [12]): 11.8 ± 2.1 µM
- type of inhibition of ASBT (best fitting model) (ASBT [5]): competitive inhibitor; also recorded: competitive model was the best fitting model
- ASBT Pp*10^6 (cm/s) (ASBT-MDCK monolayers [6]; passive permeability, sodium-free buffer, ASBT-MDCK): 0.95±0.05 ×10^−6 cm/s
- NTCP Pp*10^6 (cm/s) (NTCP-HEK monolayers; [11]): 7.26±0.45 ×10^−6 cm/s
- Ki (ASBT [4]): 15.2 ± 0.8 µM
- type of inhibition of NTCP (best fitting model) (NTCP [7]): competitive inhibitor; also recorded: competitive model was the best fitting model

SMILES: C[C@H](CCC(=O)NCC(=O)O)[C@H]1CC[C@H]2[C@@H]3[C@H](O)C[C@H]4C[C@H](OC(=O)c5cccnc5)CC[C@]4(C)[C@H]3CC[C@]12C [Compound 10, 3-nicotinoyl glycochenodeoxycholate]
- Ki (NTCP [1]; [12]): 5.38 ± 0.44 µM
- Ki (NTCP [1]; [13]): < 25 µM
- ASBT Pp*10^6 (cm/s) (ASBT-MDCK monolayers [6]; MDCK): 5.62±0.13 ×10^−6 cm/s
- ASBT Norm Jmax (ASBT [8]; Jmax normalized to taurocholate Jmax of the same occasion, ASBT-MDCK): 2.11 and 2.1
- Jmax ASBT (ASBT [8]; not normalized, ASBT-MDCK): 0.000242 nmol/s/cm^2
- ASBT Kt (ASBT [8]; uptake into ASBT-MDCK monolayers, 10 min): 8.49 µM and 8.49 ± 1.34 µM
- NTCP Pp*10^6 (cm/s) (NTCP-HEK monolayers): 12.7±0.9 ×10^−6 cm/s
- NTCP Norm Jmax (NTCP [9]; Jmax normalized to taurocholate Jmax of the same occasion, NTCP-HEK): 1.48
- Jmax NTCP (NTCP [9]; not normalized, NTCP-HEK): 0.00298 nmol/s/cm^2
- NTCP Kt (NTCP [9]; uptake into NTCP-HEK monolayers): 16.3 µM and 16.3 ± 3.0 µM
- Ki (ASBT [4]): 6.45 ± 0.66 µM

SMILES: C[C@H](CCC(=O)O)[C@H]1CC[C@H]2[C@@H]3C(=O)C[C@@H]4CC(=O)CC[C@]4(C)[C@H]3CC(=O)[C@]12C [Compound 13, dehydrocholic acid]
- Ki (NTCP [1]; [10]): 355 ± 59 µM
- Ki (NTCP [1]; NTCP inhibitor class (strong / moderate / weak), class by Ki, NTCP-HEK): > 100 µM
- NTCP inhibitor class (strong / moderate / weak) (NTCP [1]; class by Ki, NTCP-HEK): weakly
- Ki (μM) ASBT (ASBT [4]; inhibition of [3H]-taurocholate uptake (2.5 μM cold TCA), 10 min, 37 °C): did not inhibit; also recorded: did not show any ASBT inhibition; also recorded: No inhibition

SMILES: COC(=O)CC[C@@H](C)[C@H]1CC[C@H]2[C@@H]3[C@@H](O)C[C@@H]4C[C@H](O)CC[C@]4(C)[C@H]3CC[C@]12C [Compound 16, methyl ursodeoxycholate]
- Ki (NTCP [1]; [12]): 1.22 ± 0.1 µM
- Ki (ASBT [4]): 29.8 ± 5.1 µM

SMILES: C[C@H](CCC(=O)O)[C@H]1CC[C@H]2[C@@H]3[C@@H](O)C[C@@H]4C[C@H](O)CC[C@]4(C)[C@H]3CC[C@]12C [UDCA, ursodeoxycholic acid, reference compound]
- Ki (NTCP [1]; [10]): 4.9 ± 0.47 µM
- Ki (ASBT [2]): 22.6 ± 3 µM
- ASBT Pp*10^6 (cm/s) (ASBT-MDCK monolayers [3]): 21.2±0.9 ^a ×10^−6 cm/s
- NTCP Pp*10^6 (cm/s) (NTCP-HEK monolayers; [11]): 27.2±0.8 ×10^−6 cm/s

SMILES: C[C@H](CCC(=O)NCCS(=O)(=O)O)[C@H]1CC[C@H]2[C@@H]3[C@H](O)C[C@@H]4C[C@H](O)CC[C@]4(C)[C@H]3C[C@H](O)[C@]12C [taurocholate, Taurocholic acid, reference compound]
- taurocholate Kt NTCP (NTCP [9]; value Kt was set to in regression): 5.31 µM
